# Screening data deposited in PubChem BioAssay by several laboratories.
# A selection: hits, their analogues and other compounds. The true share with any hit is near 2.1%.
# A3G deaminase – APOBEC3G DNA deaminase inhibitors, primary screen, biochemical, fluorescence, single-stranded DNA substrate, uHTS | 330,000 tested, 0.28% active | DNA dC->dU-editing enzyme APOBEC-3G (Homo sapiens), Q9HC16 | AID 493012, 2011 | inhibition, % at 20 µM | recombinant A3G, ssDNA deamination FAM/TAMRA fluorescence;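 active = inhibition of at least 40% at 20 µM, with no more than 30% in the related APOBEC3A deaminase screen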;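 also: plate controls were DMSO wells with A3G for no effect and wells lacking A3G enzyme for full effect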
# Target sequence (Q9HC16 whole entry, looked up): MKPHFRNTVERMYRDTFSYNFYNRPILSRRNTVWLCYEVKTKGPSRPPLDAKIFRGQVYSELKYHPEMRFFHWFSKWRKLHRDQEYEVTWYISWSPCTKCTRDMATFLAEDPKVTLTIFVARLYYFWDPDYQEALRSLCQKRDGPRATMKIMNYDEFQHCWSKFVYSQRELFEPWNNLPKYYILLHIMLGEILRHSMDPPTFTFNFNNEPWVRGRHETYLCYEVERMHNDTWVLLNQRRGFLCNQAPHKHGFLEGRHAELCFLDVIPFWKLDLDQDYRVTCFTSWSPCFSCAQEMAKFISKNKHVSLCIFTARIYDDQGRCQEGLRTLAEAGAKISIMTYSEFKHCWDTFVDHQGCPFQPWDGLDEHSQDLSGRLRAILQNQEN
# C2C12 statin – suppressors of statin myotoxicity in C2C12 myotubes, primary screen, cell-based, single point, plate reader; rescue of ATP level, % at 7.49 µM; AID 602340, 2012; 330,000 tested, 0.78% active; C2C12 myotubes + simvastatin, ATP luminescence, 48 h; scaled: DMSO 0, geranylgeraniol control 100;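 active = mean ATP rescue above about 67%, or every replicate alone reaching that limit, limit read from the data, passing the limit was not always enough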;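 also: myotubes were challenged with 10 µM simvastatin during compound exposure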
# ASAP1 GAP inh – inhibitors of human ASAP1 ArfGAP activity, primary screen, biochemical, fluorescence polarization; Arf-GAP with SH3 domain, ANK repeat and PH domain-containing protein 1 (Homo sapiens), …; ASAP1-stimulated ARF1 GTP hydrolysis, GDP FP detection; inhibition, % at 16.5 µM; 360,000 tested, 0.19% active; in the data active = inhibition above about 25%;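 also: 0% = vehicle with enzyme and substrate and 100% = no enzyme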
# Mot1-301 SUMO – yeast Mot1-301 growth rescue at high temperature, primary screen, SUMOylation pathway inhibitor project, S. cerevisiae, ATP luminescence, 38.5C | S. cerevisiae Mot1-301 growth rescue; percent above DMSO median, 100 means doubled | 320,000 tested, 1% active | growth rescue, % at 18.8 µM | AID 2716, 2010;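 active = every valid replicate shows activation above 250% relative to neutral control wells; inactive = the rest, any valid replicate at or below 250%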;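 also: OY570 slx delta 5 strain wells were the positive control but not used for scaling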
# ARFGAP1 inh – inhibitors of rat ARFGAP1 GAP activity, primary screen, biochemical, fluorescence polarization, GDP tracer; inhibition, % at 16.5 µM; ADP-ribosylation factor GTPase-activating protein 1 (Rattus norvegicus), Q62848; Arfgap1-stimulated ARF1 GTP hydrolysis, GDP FP detection; 360,000 tested, 0.26% active;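 active = inhibition above a per-plate limit, mean inhibition of low control wells plus 3 SD, cut at about 25% in these data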;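 also: 0% = DMSO wells with enzyme and 100% = wells lacking Arfgap1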
#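 Repeats: one replicate per compound; assay system: rat Arfgap1 catalytic domain, aa 1-136; times: enzyme reaction 120 min at 25 °C after 20 min preincubation; detection: FP of antibody-bound GDP Alexa 633 tracer, ex 620/em 688 nm; benchmarks: high control wells lacking Arfgap1, low control full reaction with DMSO; reagent: human ARF1(Δ1-17)-GTP substrate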
# A3A deaminase – APOBEC3A ssDNA deaminase inhibitors, primary screen, selectivity assay for APOBEC3G inhibitor project, biochemical, FAM/TAMRA oligo cleavage fluorescence; recombinant A3A, FAM/TAMRA ssDNA deamination fluorescence; inhibition, % at 20 µM; 330,000 tested, 0.41% active;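 active = at least 40% inhibition at 20 µM here, with at most 30% in a related deaminase screen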;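 also: plate controls were A3A with DMSO for no effect and wells lacking A3A enzyme for full effect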
# APOBEC3G confirm – APOBEC3G deaminase inhibitor retest, confirmation, biochemical, fluorescence, single-stranded DNA substrate, single concentration; recombinant A3G ssDNA deaminase, UDG/FAM-TAMRA fluorescence; AID 493152, 2011; inhibition, % at 20 µM; shares compounds with A3G deaminase; 890 tested, 72% active;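 active = inhibition reaching a set limit in any replicate at 20 µM, the limit being 80% of the first screen's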
# UDG ctr A3G – E. coli UDG inhibitors, confirmation, counter-screen for APOBEC3G inhibitor project, biochemical, single concentration, fluorescence, FAM/TAMRA oligo. UDG counterscreen. inhibition, % at 20 µM. shares compounds with A3G deaminase. 710 tested, under 10 active;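 active = compounds giving 40% or more inhibition at 20 µM in any one of the three replicates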;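 also: plate controls were DMSO wells with UDG and oligo for no effect and DMSO wells lacking both for full effect; inhibitors lower the FAM signal released by uracil excision and alkaline cleavage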
# Target sequence (P12295 whole entry, looked up): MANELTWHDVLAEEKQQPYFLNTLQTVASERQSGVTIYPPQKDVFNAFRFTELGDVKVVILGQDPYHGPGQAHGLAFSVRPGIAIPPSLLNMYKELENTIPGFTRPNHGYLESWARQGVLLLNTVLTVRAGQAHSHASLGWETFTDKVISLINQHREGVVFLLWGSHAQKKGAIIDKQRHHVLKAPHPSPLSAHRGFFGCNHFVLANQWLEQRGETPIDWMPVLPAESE
# Numbers without * were called inactive; . = no result given.
SMILES,A3G deaminase,C2C12 statin,ASAP1 GAP inh,Mot1-301 SUMO,ARFGAP1 inh,A3A deaminase,APOBEC3G confirm,UDG ctr A3G
O=C(C[C@@H]1C=C[C@@H](NS(=O)(=O)c2ccccc2)[C@H](CO)O1)NCc1ccccc1F,.,2,.,.,.,.,.,.
CN1CCN(C(=S)Nc2cccc(S(=O)(=O)N(C)C)c2)CC1,-8,.,-10,30,-2,-2,.,.
O=C(NCc1ccccc1Cl)c1cccc(NC2=NC3CS(=O)(=O)CC3S2)c1 (centres undefined),-8,-3,4,26,3,-7,.,.
C=CCn1c(-c2cccc(Cl)c2)n[nH]c1=S,49*,1,1,42,2,-4,86*,-4
Cc1cc(C)nc(SCC(=O)Nc2ccc(Br)cn2)n1,-6,-12,-5,3,12,-1,.,.
COc1cccc(/C=N/n2c(-c3n[nH]c4c3CCC4)n[nH]c2=S)c1OC,62*,.,-4,15,-8,1,70*,-3
C(=N\Nc1nc(N2CCOCC2)nc(N2CCOCC2)n1)/c1ccco1,0,.,.,6,.,14,.,.
CCOCCCn1c(=NC(=O)c2cccnc2)c(C(=O)OCC)cc2c(=O)n3ccccc3nc21,65*,4,8,.,-11,10,58*,0
S=c1[nH]nc(-c2ccco2)n1/N=C/c1cccs1,62*,.,15,35,-1,-1,81*,-2
CCOC(=O)C1=C(C)N(c2ccccc2)C(=O)/C1=C\c1ccc(O)c(OC)c1,66*,40,-9,6,5,5,3,.
CC(=O)N(C)C[C@H]1[C@H](c2ccc(-c3cccc(C#N)c3)cc2)[C@@H](CO)N1C(C)=O,.,0,.,.,.,.,.,.
C[C@H](CO)N1C[C@H](C)[C@H](CN(C)C)Oc2ccc(NC(=O)CCN3CCOCC3)cc2C1=O,.,8,.,.,.,.,.,.
c1ccc(-c2nn3c(Cn4nnc5ccccc54)nnc3s2)cc1,46*,7,0,-25,10,1,41*,-4
CCOc1ccccc1N1C(=O)CC(Sc2n[nH]c(-c3ccccc3)n2)C1=O (centres undefined),58*,.,3,-12,-11,-2,66*,0
CS(=O)(=O)Nc1ccc2c(c1)[C@H]1C[C@@H](CC(=O)NCc3cccnc3)O[C@@H](CO)[C@H]1O2,.,6,.,.,.,.,.,.
O=C(C[C@H]1CC[C@H]2[C@@H](COC[C@@H](O)CN2S(=O)(=O)c2cccc(Cl)c2)O1)N1CCCCC1,.,10,.,.,.,.,.,.
O=C(Cc1c(F)cccc1Cl)Nc1cc(S(=O)(=O)N2CCCCC2)ccc1N1CCOCC1,3,-19,14,2,5,3,.,.
S=c1[nH]nc(-c2ccccc2)n1/N=C/c1cccs1,44*,8,.,9,.,1,58*,-3
O=C(C[C@@H]1C=C[C@H](NS(=O)(=O)c2ccccc2)[C@@H](CO)O1)NCc1ccccc1F,.,2,.,.,.,.,.,.
N#Cc1cn(CCCOc2ccccc2)c2ccccc12,-1,-7,1,-5,5,-7,.,.
CO[C@@H]1CN(C)C(=O)c2ccc(NC(=O)C3CCOCC3)cc2OC[C@@H](C)N(C)C[C@@H]1C,.,4,.,.,.,.,.,.
CC(=O)C1=C(S(=O)(=O)c2ccc(C)cc2)CS(=O)(=O)C1,61*,.,2,.,6,2,78*,-4
CC(/C=N/n1c(-c2n[nH]c3c2CCC3)n[nH]c1=S)=C\c1ccco1,55*,.,10,-11,1,15,68*,-3
Cc1ccccc1C(=O)NCC(=O)NNC(=S)NC(=O)c1ccccc1,43*,-1,-3,-4,15,-1,16,-23
CC(C)NC(=O)N(C)C[C@H]1Oc2cc(C#CCN(C)C)ccc2S(=O)(=O)N([C@@H](C)CO)C[C@H]1C,.,-1,.,.,.,.,.,.
SMILES,A3G deaminase,C2C12 statin,ASAP1 GAP inh,Mot1-301 SUMO,ARFGAP1 inh,A3A deaminase,APOBEC3G confirm,UDG ctr A3G
CC(/C=N/n1c(-c2cccnc2)n[nH]c1=S)=C\c1ccco1,71*,3,-11,9,2,15,70*,-2
O=[N+]([O-])c1cccc(-c2n[nH]c(=S)n2-c2ccc(Br)cc2)c1,28,.,0,.,11,3,.,.
CCC(=O)N[C@@H]1C=C[C@@H](CC(=O)NCc2ccccc2F)O[C@H]1CO,.,4,.,.,.,.,.,.
O=S1(=O)C=CC(c2ccccc2)C1 (centres undefined),-9,-2,-5,-4,-3,-2,.,.
COc1ccc(/C=N/n2c(-c3cc(C)[nH]n3)n[nH]c2=S)cc1,46*,.,3,-18,6,-6,91*,-3
CC(=O)c1ccc(NC(=O)c2ccc(NC(=O)c3ccco3)cc2)cc1,57*,-36,.,74,.,16,57*,2
COc1cccc(CN2CCN(Cc3[nH]c4ccccc4c3C)CC2CCO)c1 (centres undefined),51*,.,8,0,8,-2,-8,-8
COCCCNC(=O)c1c(N)n(-c2cccc(S(N)(=O)=O)c2)c2nc3ccccc3nc12,-5,-2,-5,-5,3,-9,.,.
COC(=O)[C@H](C)NC(=O)c1cc2c(cn1)[nH]c1ccccc12,50*,0,4,14,12,0,77*,-2
C[C@H]1CN([C@@H](C)CO)C(=O)c2cc(C#CC(C)(C)O)cnc2O[C@@H]1CN(C)C(=O)c1ccccc1F,.,7,.,.,.,.,.,.
O=c1[nH]c(SCc2n[nH]c(=S)n2-c2ccccc2)nc2ccccc12,60*,-5,0,-3,13,-3,86*,-4
C[C@@H]1CN([C@@H](C)CO)C(=O)c2cccc(NS(C)(=O)=O)c2O[C@H]1CN(C)Cc1ccncc1,.,4,.,.,.,.,.,.
C[C@H]1CN([C@@H](C)CO)C(=O)Cc2cc(NC(=O)Nc3ccc(F)cc3)ccc2O[C@@H]1CN(C)S(=O)(=O)c1ccccc1,.,-19,.,.,.,.,.,.
